Assay results: ChEMBL document CHEMBL3091412, “Discovery of an irreversible HCV NS5B polymerase inhibitor” (Bioorg Med Chem Lett, 2013)
pEC50, pIC50: −log10 of the molar value.

Tests used:
Rattus norvegicus = assay: Toxicity in rat assessed as soft and mucoid stool at 1000 to 2000 mg/kg measured up to 1 day; assay type: organism-based; parameters: dose 1000-2000 mg/kg; settings: in vivo, 24 h
Outline: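 Single-dose rat toxicity study with dose groups of 250, 500, 1000 and 2000 mg/kg. Animals were monitored for clinical signs of toxicity, including stool appearance, and for mortality.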

hERG (KCNH2) = hERG (KCNH2) (Homo sapiens, UniProt Q12809); assay: Inhibition of human ERG at 2 uM by voltage clamp assay
hERG (KCNH2), sequence (Q12809 whole entry): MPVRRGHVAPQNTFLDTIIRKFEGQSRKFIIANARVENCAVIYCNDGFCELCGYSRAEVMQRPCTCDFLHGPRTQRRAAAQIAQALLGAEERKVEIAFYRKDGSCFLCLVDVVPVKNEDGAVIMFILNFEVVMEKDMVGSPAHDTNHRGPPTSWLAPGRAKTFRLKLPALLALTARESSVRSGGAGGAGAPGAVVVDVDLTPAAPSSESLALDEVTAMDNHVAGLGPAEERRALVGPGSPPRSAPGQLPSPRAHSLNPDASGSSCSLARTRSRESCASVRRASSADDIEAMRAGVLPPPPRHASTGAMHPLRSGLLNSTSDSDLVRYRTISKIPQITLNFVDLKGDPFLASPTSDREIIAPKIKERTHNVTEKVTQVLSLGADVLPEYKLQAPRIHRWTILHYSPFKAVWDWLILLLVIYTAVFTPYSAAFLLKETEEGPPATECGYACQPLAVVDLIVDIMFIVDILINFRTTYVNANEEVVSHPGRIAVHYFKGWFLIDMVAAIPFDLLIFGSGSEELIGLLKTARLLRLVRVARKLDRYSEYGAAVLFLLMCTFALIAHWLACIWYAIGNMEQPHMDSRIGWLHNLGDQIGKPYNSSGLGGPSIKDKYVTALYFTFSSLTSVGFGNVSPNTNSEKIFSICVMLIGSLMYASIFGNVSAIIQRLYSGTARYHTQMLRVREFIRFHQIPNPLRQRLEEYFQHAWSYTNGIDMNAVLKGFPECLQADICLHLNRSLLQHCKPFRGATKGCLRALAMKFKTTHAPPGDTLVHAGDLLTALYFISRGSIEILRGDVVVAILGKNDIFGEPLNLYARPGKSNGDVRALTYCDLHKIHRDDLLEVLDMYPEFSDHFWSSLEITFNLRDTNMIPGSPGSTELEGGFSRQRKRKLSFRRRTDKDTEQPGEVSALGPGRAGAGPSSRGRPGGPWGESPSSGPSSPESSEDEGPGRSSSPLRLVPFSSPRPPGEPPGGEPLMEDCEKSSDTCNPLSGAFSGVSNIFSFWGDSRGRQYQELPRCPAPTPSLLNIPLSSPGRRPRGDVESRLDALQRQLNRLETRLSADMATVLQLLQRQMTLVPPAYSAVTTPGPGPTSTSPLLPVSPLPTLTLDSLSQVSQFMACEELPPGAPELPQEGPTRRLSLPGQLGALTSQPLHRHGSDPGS

Cytochrome P450 2D4 [1] = target: T1, Cytochrome P450 2D4 (Rattus norvegicus, UniProt Q64680); assay: Inhibition of rat CYP2D4 measured after compound pre-incubation; assay type: ADME
T1 sequence (Q64680 whole entry): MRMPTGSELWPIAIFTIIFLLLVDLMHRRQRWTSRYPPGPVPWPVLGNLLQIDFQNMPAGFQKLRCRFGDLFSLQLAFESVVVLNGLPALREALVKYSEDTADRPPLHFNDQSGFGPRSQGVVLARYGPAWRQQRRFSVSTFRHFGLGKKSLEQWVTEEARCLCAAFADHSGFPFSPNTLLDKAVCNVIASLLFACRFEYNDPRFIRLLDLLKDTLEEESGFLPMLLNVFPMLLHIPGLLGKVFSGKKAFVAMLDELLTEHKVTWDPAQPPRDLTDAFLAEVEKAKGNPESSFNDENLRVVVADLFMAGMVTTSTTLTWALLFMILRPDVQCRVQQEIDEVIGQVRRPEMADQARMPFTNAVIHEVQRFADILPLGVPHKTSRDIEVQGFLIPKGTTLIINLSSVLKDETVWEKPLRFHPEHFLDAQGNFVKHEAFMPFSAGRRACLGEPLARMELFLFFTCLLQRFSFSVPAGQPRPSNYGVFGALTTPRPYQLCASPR

Cytochrome P450 2C8 = target: T2, Cytochrome P450 2C8 (Homo sapiens, UniProt P10632); assay: Inhibition of CYP2C8 in human liver microsomes measured after compound pre-incubation; assay type: ADME
T2 sequence (P10632 whole entry): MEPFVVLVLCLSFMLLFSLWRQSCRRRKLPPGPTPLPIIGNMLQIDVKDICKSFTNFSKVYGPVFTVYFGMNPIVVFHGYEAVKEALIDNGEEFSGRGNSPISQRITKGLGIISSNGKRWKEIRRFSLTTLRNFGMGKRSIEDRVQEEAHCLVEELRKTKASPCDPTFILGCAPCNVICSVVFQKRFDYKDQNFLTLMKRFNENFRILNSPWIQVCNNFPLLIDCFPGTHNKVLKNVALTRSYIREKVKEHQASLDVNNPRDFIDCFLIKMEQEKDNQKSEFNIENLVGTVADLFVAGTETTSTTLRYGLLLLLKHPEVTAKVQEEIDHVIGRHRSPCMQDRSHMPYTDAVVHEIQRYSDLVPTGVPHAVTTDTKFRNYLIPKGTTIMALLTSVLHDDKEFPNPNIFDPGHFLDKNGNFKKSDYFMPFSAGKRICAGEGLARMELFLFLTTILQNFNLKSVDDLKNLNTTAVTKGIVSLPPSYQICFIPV
Outline: (§1)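 Human liver microsomes; CYP inhibition measured with compound added concurrently or after pre-incubation; concentration inhibiting 50% of enzyme activity determined.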

Cytochrome P450 1A2 [2] = target: T3, Cytochrome P450 1A2 (Homo sapiens, UniProt P05177); assay: Inhibition of CYP1A2 in human liver microsomes measured after compound pre-incubation; assay type: ADME; outline: as §1
T3 sequence (P05177 whole entry): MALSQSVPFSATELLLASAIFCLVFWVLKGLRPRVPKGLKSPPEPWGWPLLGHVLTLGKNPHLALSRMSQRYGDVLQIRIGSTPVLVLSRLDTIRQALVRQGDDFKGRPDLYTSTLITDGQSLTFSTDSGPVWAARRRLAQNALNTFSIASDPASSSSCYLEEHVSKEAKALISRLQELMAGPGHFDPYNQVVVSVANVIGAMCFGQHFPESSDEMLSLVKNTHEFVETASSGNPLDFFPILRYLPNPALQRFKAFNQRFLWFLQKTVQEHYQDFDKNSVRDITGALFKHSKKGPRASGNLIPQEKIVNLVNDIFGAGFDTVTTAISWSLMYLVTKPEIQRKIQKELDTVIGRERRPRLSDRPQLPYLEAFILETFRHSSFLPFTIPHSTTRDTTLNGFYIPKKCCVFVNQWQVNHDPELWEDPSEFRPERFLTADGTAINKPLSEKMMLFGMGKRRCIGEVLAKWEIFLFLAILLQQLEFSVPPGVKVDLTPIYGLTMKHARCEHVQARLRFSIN

Cytochrome P450 3A4 = Cytochrome P450 3A4 (Homo sapiens, UniProt P08684); assay: Inhibition of CYP3A4 in human liver microsomes measured after compound pre-incubation; assay type: ADME; outline: as §1
Cytochrome P450 3A4, sequence (P08684 whole entry): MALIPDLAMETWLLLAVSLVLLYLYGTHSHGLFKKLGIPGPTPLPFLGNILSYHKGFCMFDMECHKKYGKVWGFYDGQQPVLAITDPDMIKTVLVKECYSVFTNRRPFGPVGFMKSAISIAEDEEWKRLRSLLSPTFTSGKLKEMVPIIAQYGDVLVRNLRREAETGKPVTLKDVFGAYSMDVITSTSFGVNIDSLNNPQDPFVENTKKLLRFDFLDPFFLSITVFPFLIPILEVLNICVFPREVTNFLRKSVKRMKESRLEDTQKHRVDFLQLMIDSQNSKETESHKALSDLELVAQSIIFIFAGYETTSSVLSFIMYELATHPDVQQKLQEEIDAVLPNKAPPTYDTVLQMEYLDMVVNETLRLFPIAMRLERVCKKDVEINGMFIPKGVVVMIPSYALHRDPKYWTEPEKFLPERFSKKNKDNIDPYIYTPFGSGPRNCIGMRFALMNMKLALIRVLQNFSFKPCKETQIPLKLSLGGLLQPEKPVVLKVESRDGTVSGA

Cytochrome P450 2D4 [3] = target: T1, Cytochrome P450 2D4; assay: Inhibition of rat CYP2D4 measured after concurrent incubation; assay type: ADME
Cytochrome P450 1A2 [4] = target: T3, Cytochrome P450 1A2; assay: Inhibition of CYP1A2 in human liver microsomes measured after concurrent incubation; assay type: ADME; outline: as §1
Cynomolgus monkey = assay: Drug metabolism in cynomolgus monkey assessed as sulfate conjugate formation administered as single oral dose; assay type: ADME, organism-based, Macaca fascicularis; settings: in vivo
Outline: (§2)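 Radiolabeled [3H] compound given as single oral dose to monkey; bile and urine excretion and metabolites profiled, including parent fraction in bile and glutathione or sulfate conjugates.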

[5] = Drug excretion in cynomolgus monkey bile assessed as parent compound administered as single oral dose; assay type: ADME, Macaca fascicularis; settings: read-out: Drug excretion; outline: as §2
[6] = Cmax in fed cynomolgus monkey at 100 mg/kg, po; assay type: ADME, organism-based, Macaca fascicularis; parameters: dose 100 mg/kg, route oral; settings: in vivo
Outline: (§3)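 Given orally as crystalline sodium salt to fed male Sprague Dawley rats (30–500 mg/kg) or fed male Cynomolgus monkeys (10–100 mg/kg) to assess dose exposure; plasma AUC and Cmax determined.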

[7] = Cmax in fed cynomolgus monkey at 30 mg/kg, po; assay type: ADME, organism-based, Macaca fascicularis; parameters: dose 30 mg/kg, route oral; settings: in vivo; outline: as §3
[8] = Cmax in fed cynomolgus monkey at 10 mg/kg, po; assay type: ADME, organism-based, Macaca fascicularis; parameters: dose 10 mg/kg, route oral; settings: in vivo; outline: as §3
[9] = Cmax in fed Sprague-Dawley rat at 500 mg/kg, po; assay type: ADME, organism-based; parameters: dose 500 mg/kg, route oral; settings: in vivo; outline: as §3
[10] = Cmax in fed Sprague-Dawley rat at 250 mg/kg, po; assay type: ADME, organism-based; parameters: dose 250 mg/kg, route oral; settings: in vivo; outline: as §3
[11] = Cmax in fed Sprague-Dawley rat at 100 mg/kg, po; assay type: ADME, organism-based; parameters: dose 100 mg/kg, route oral; settings: in vivo; outline: as §3
[12] = Cmax in fed Sprague-Dawley rat at 30 mg/kg, po; assay type: ADME, organism-based; parameters: dose 30 mg/kg, route oral; settings: in vivo; outline: as §3
[13] = AUC in fed cynomolgus monkey at 100 mg/kg, po; assay type: ADME, organism-based, Macaca fascicularis; parameters: dose 100 mg/kg, route oral; settings: plasma; outline: as §3
[14] = AUC in fed cynomolgus monkey at 30 mg/kg, po; assay type: ADME, organism-based, Macaca fascicularis; parameters: dose 30 mg/kg, route oral; settings: plasma; outline: as §3
[15] = AUC in fed cynomolgus monkey at 10 mg/kg, po; assay type: ADME, organism-based, Macaca fascicularis; parameters: dose 10 mg/kg, route oral; settings: plasma; outline: as §3
[16] = AUC in fed Sprague-Dawley rat at 500 mg/kg, po; assay type: ADME, organism-based; parameters: dose 500 mg/kg, route oral; settings: plasma; outline: as §3
[17] = AUC in fed Sprague-Dawley rat at 250 mg/kg, po; assay type: ADME, organism-based; parameters: dose 250 mg/kg, route oral; settings: plasma; outline: as §3
[18] = AUC in fed Sprague-Dawley rat at 100 mg/kg, po; assay type: ADME, organism-based; parameters: dose 100 mg/kg, route oral; settings: plasma; outline: as §3
[19] = AUC in fed Sprague-Dawley rat at 30 mg/kg, po; assay type: ADME, organism-based; parameters: dose 30 mg/kg, route oral; settings: plasma; outline: as §3
Hepatitis C virus = assay: Antiviral activity against HCV Con1 in eplicon cells after 3 days by RT-PCR analysis; assay type: functional, organism-based, Hepacivirus hominis; settings: isolate Con1, 72 h
Outline: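 HCV 1b-Con1 replicon cells seeded at 5000 cells/well one day before treatment; inhibitor in DMSO added as 10 serial twofold dilutions in duplicate (final 0.5% DMSO, 5% FBS). Harvested 3 days post dosing; replicon RNA quantified by real-time RT-PCR (Taqman), GAPDH RNA as endogenous control; EC50 calculated.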

SMILES: Cc1cc2c(-c3ccc[nH]c3=O)c(C(=O)O)n(Cc3cc4ccccc4nc3Cl)c2cc1F
- Activity (Rattus norvegicus): Toxic
- inhibition at 2 µM (hERG (KCNH2)): 6%
- pIC50 (Cytochrome P450 2D4 [1]): < 4.30
- pIC50 (Cytochrome P450 2C8): 4.52
- pIC50 (Cytochrome P450 1A2 [2]): < 4.30
- pIC50 (Cytochrome P450 3A4): < 4.30
- pIC50 (Cytochrome P450 2D4 [3]): < 4.30
- pIC50 (Cytochrome P450 1A2 [4]): < 4.30
- Stability (Cynomolgus monkey): Stable
- dose excreted [5]: 81%
- Cmax [6]: 2 µM
- Cmax [7]: 1.3 µM
- Cmax [8]: 0.9 µM
- Cmax [9]: 65 µM
- Cmax [10]: 66 µM
- Cmax [11]: 32 µM
- Cmax [12]: 21 µM
- AUC [13]: 17 µM·h
- AUC [14]: 15 µM·h
- AUC [15]: 9 µM·h
- AUC [16]: 1040 µM·h
- AUC [17]: 1090 µM·h
- AUC [18]: 375 µM·h
- AUC [19]: 176 µM·h
- pEC50 (Hepatitis C virus): 8.52
